Measurements: ChEMBL document CHEMBL4007473, “Discovery of Potent and Orally Bioavailable GPR40 Full Agonists Bearing Thiophen-2-ylpropanoic Acid Scaffold” (J Med Chem, 2017)
Values belong to the compound of their own block, whether it stands above or below them. Active and inactive are the calls of the source. No cut-off for these calls is given here.

Key:
[1] = molecular target: T1, Free fatty acid receptor 1 (Homo sapiens, UniProt O14842); assay: Agonist activity at human GPR40 expressed in CHO cells assessed as increase in intracellular Ca2+ flux at 10 uM by Fluo 4-AM dye based assay; assay type: functional, cell-based
T1 sequence (O14842 whole entry): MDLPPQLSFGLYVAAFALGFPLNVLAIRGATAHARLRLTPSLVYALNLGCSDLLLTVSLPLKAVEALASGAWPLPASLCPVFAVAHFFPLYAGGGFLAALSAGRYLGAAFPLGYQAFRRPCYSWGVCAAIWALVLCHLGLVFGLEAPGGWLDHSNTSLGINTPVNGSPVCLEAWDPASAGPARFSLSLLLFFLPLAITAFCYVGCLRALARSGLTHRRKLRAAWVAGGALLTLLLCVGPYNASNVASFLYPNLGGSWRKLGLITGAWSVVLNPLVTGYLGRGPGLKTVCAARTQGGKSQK
Method in brief: (§1)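 CHO cells stably expressing hGPR40 or hGPR120, seeded and incubated overnight at 37 ℃, 5% CO2. Loaded 90 min with Fluo 4-AM (3 μM) and probenecid (2.5 mM) in HBSS/0.1% BSA, washed, equilibrated 10 min. Ca2+ read as change in 585/525 ratio before and after compound addition; EC50 and Emax fitted from curves, Emax relative to reference agonist 4; mean ± SD, three independent experiments.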

[2] = molecular target: T2, Free fatty acid receptor 4 (Homo sapiens, UniProt Q5NUL3); assay: Agonist activity at human GPR120 expressed in CHO cells assessed as increase in intracellular Ca2+ flux by Fluo 4-AM dye based assay; assay type: functional, cell-based; method in brief: as §1
T2 sequence (Q5NUL3 whole entry): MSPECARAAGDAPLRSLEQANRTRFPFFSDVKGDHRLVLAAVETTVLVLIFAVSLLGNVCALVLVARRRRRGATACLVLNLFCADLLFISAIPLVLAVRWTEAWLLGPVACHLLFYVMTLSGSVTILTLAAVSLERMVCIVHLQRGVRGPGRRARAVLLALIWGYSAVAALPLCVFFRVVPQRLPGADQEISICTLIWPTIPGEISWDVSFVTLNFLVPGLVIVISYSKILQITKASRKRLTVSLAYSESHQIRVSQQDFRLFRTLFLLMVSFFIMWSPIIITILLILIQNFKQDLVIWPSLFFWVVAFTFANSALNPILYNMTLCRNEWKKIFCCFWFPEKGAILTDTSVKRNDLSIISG

[3] = molecular target: T1, Free fatty acid receptor 1; assay: Agonist activity at human GPR40 expressed in CHO cells assessed as increase in intracellular Ca2+ flux by Fluo 4-AM dye based assay; assay type: functional, cell-based
[4] = molecular target: T1, Free fatty acid receptor 1; assay: Agonist activity at human GPR40 expressed in CHO cells assessed as increase in intracellular Ca2+ flux by Fluo 4-AM dye based assay relative to 3-(4-((2',6'-dimethylbiphenyl-3-yl)methoxy)phenyl)propanoic acid; assay type: functional, cell-based; method in brief: as §1
[5] = molecular target: Free fatty acid receptor 1 (Mus musculus) (UniProt Q76JU9); assay: Agonist activity at GPR40 in mouse MIN6 cells assessed as increase in 25 mM glucose-stimulated insulin secretion at 10 uM after 1 hr by ELISA; assay type: cell-based
Sequence of Free fatty acid receptor 1 (Mus musculus) (Q76JU9 whole entry): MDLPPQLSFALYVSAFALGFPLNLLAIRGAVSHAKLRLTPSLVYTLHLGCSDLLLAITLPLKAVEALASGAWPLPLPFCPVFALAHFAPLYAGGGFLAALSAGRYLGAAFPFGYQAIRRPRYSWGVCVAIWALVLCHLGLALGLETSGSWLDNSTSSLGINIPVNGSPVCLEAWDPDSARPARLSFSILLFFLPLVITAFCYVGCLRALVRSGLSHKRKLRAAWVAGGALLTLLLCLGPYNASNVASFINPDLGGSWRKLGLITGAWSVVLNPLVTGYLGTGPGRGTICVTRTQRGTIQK
Method in brief: (§2)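 MIN6 cells pre-incubated 2 h at 37 ℃ in KRBH buffer with 0.1% BSA, then stimulated 1 h at 37 ℃ with 2 mM or 25 mM glucose, alone or with test agents. Insulin secreted into supernatant quantified by ELISA; mean ± SD of four independent experiments, compared with DMSO.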

[6] = molecular target: T3, Peroxisome proliferator-activated receptor gamma (Homo sapiens, UniProt P37231); assay: Agonist activity at PPARgamma (unknown origin) expressed in HEK293T cells by luciferase reporter gene assay; assay type: cell-based
T3 sequence (P37231 whole entry): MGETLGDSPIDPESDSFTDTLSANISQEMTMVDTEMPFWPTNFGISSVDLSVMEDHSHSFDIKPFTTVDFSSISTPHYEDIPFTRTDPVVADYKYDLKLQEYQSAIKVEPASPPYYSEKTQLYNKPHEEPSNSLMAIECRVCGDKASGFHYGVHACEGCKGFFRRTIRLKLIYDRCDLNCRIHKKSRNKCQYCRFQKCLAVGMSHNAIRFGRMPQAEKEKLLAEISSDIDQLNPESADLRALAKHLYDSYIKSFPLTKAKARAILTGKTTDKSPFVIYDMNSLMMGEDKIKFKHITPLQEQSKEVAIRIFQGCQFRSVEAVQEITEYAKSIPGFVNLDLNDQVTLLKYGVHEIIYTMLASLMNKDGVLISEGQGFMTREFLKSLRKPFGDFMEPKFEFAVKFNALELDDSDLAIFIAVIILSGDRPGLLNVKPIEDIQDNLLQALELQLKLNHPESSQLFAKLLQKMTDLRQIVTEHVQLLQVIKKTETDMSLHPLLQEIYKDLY

[7] = molecular target: T1, Free fatty acid receptor 1; assay: Agonist activity at human GPR40 expressed in CHO cells assessed as increase in intracellular Ca2+ flux at 20 uM by Fluo 4-AM dye based assay; assay type: functional, cell-based; method in brief: as §1
[8] = molecular target: T1, Free fatty acid receptor 1; assay: Agonist activity at human GPR40 expressed in HEK293T cells transfected with 5 ug of GPR40 expression plasmid assessed as increase in intracellular Ca2+ flux by Fluo 4-AM dye based assay; assay type: functional, cell-based; details: HEK-293T
Method in brief: (§3)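 Plasmid titration: HEK293T cells transiently transfected with 5 μg or 0.05 μg hGPR40 expression plasmid, plated on poly-D-lysine and held 24 h. Loaded with Fluo 4-AM (3 μM) and probenecid (2.5 mM) in HBSS/0.1% BSA for 90 min, washed, equilibrated 10 min. Ca2+ response measured as change in 585/525 ratio after compound addition; mean ± SD of three experiments.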

[9] = molecular target: T1, Free fatty acid receptor 1; assay: Agonist activity at human GPR40 expressed in HEK293T cells transfected with 0.05 ug of GPR40 expression plasmid assessed as increase in intracellular Ca2+ flux by Fluo 4-AM dye based assay; assay type: functional, cell-based; details: HEK-293T; method in brief: as §3
[10] = Inhibition of hepatobiliary transporter in Sprague-Dawley rat sandwich-cultured rat hepatocytes assessed as decrease in d8-TCA by measuring biliary excretion index at 1 to 25 uM incubated for 15 mins followed by d8-TCA addition measured after 15 mins by LC-MS/MS analysis; assay type: ADME; details: 0.25 h
Method in brief: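 Sandwich-cultured hepatocytes from male SD rats exposed to compound 15 min in standard HBSS. Cells rinsed and pre-incubated 15 min at 37 ℃ in standard or Ca2+-free HBSS, then incubated 15 min with compound plus 1 µM d8-TCA. Washed with ice-cold PBS; cellular d8-TCA measured by LC-MS/MS. BEI = (A_HBSS – A_Ca-free)/A_HBSS × 100%.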

[11] = molecular target: Free fatty acid receptor 1 (Mus musculus) (UniProt Q76JU9); assay: Agonist activity at GPR40 in mouse MIN6 cells assessed as increase in 25 mM glucose-stimulated insulin secretion at 300 nM after 1 hr by ELISA; assay type: cell-based; method in brief: as §2
[12] = tested on: Mus musculus; assay: Antidiabetic activity in ICR mouse assessed as decrease in blood glucose AUC at 10 mg/kg, po administered 30 mins prior to glucose challenge measured 120 mins post dose by OGTT; assay type: functional, organism-based
Method in brief: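 Six-week-old male ICR mice fasted 16 h, n = 10 per group, dosed orally in 0.5% methylcellulose/20% PEG400 (10 or 20 mg/kg). Oral glucose load 2.5 g/kg by gavage 30 min later. Tail-vein glucose read at -30, 0, 30, 60, 90 and 120 min; AUC0-120 min computed and compared with vehicle.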

Activity [1]: inactive
Compound: O=C(O)CCc1ccc(OCc2cccc(-c3cc(Cl)nc(Cl)c3)c2)s1

Activity [1]: inactive
Compound: N#Cc1ccccc1-c1cccc(COc2ccc(CCC(=O)O)s2)c1

EC50 [2]: > 10000 nM
EC50 [3]: 32 nM
Emax [4]: 140%
Activity [5]: inactive
EC50 [6]: > 10000 nM
Compound: Cc1cccc(C)c1-c1cccc(COc2ccc(CCC(=O)O)s2)c1

EC50 [3]: 240 nM
Compound: CC#CC(CC(=O)O)c1ccc(OCc2cccc(-c3c(C)cc(OCCCS(C)(=O)=O)cc3C)c2)s1 (racemic)

Activity [1]: inactive
Compound: CC#CC(CC(=O)O)c1ccc(OCc2cccc(-c3c(C)cc(OC4CCN(C)CC4)cc3C)c2)s1 (racemic)

EC50 [3]: 32200 nM
Emax [4]: 95.6%
Compound: Cc1cccc(C)c1-c1cccc(OCn2cc(CCC(=O)O)nn2)c1

EC50 [3]: 2010 nM
Compound: O=C(O)CCc1ccc(OCc2cccc(-c3ccncc3Cl)c2)s1

EC50 [3]: 14700 nM
Emax [4]: 79.9%
Compound: Cc1cccc(C)c1-c1cccc(OCc2cn(CCC(=O)O)nn2)c1

EC50 [3]: 2420 nM
Emax [4]: 136%
Compound: Cc1cccc(C)c1-c1cccc(OCc2ccc(CCC(=O)O)s2)c1

Activity [7]: inactive
Compound: CC#CC(CC(=O)O)c1ccc(OCc2ccc(CN3CCC4(C=Cc5ccccc54)CC3)cc2)s1 (centres undefined)

EC50 [3]: 210 nM
Compound: COC(CC(=O)O)c1ccc(OCc2cccc(-c3c(C)cccc3C)c2)s1 (racemic)

Activity [1]: inactive
Compound: Cc1cccc(C)c1-c1cccc(COc2ccc(C(CC(=O)O)c3c[nH]nn3)s2)c1 (racemic)

Activity [1]: inactive
Compound: COc1ccccc1-c1cccc(COc2ccc(CCC(=O)O)s2)c1

EC50 [3]: 57 nM
Compound: CCOC(CC(=O)O)c1ccc(OCc2cccc(-c3c(C)cccc3C)c2)s1 (racemic)

Activity [8]: Active
Activity [9]: Active
Compound: CC/C=C\C/C=C\C/C=C\C/C=C\C/C=C\C/C=C\CCC(=O)O

EC50 [2]: > 10000 nM
EC50 [3]: 50 nM
Emax [4]: 147%
Activity [5]: inactive
EC50 [6]: > 10000 nM
Compound: CCO[C@H](CC(=O)O)c1ccc(OCc2cccc(-c3c(C)cccc3C)c2)s1

Activity [1]: inactive
Compound: O=C(O)CCc1ccc(OCc2cccc(-c3ccc(C(F)(F)F)cc3)c2)s1

Activity [1]: inactive
Compound: CCCC(CC(=O)O)c1ccc(OCc2cccc(-c3c(C)cccc3C)c2)s1 (racemic)

EC50 [3]: 40100 nM
Compound: CCO[C@@H](CC(=O)O)c1ccc(OCc2cccc(-c3c(C)cccc3C)c2)s1

EC50 [3]: 450 nM
Compound: CC#CC(CC(=O)O)c1ccc(OCc2cccc(-c3c(C)cc(OCC4(C)COC4)cc3C)c2)s1 (racemic)

EC50 [3]: 580 nM
Compound: COc1ccc(F)c(-c2cccc(COc3ccc(CCC(=O)O)s3)c2)c1

EC50 [3]: 14800 nM
Emax [4]: 97.9%
Compound: Cc1cccc(C)c1-c1cccc(COc2cn(CCC(=O)O)nn2)c1

Activity [8]: Active
Activity [10]: Not Active
Activity [11]: Active
Activity [9]: inactive
Activity [5]: Active
Compound: Cc1cc(OCCCS(C)(=O)=O)cc(C)c1-c1cccc(COc2ccc3c(c2)OC[C@H]3CC(=O)O)c1
Activity [12]: Active

EC50 [3]: 640 nM
Compound: N#CCc1ccccc1C#Cc1ccc(CCC(=O)O)s1

EC50 [3]: 2320 nM
Emax [4]: 135%
Compound: Cc1cccc(C)c1-c1cccc(COc2csc(CCC(=O)O)c2)c1

EC50 [3]: 8 nM
Emax [4]: 100%
Compound: Cc1cccc(C)c1-c1cccc(COc2ccc(CCC(=O)O)cc2)c1

EC50 [3]: 3920 nM
Compound: Cc1cccc(C)c1-c1cccc(COc2ccc(C(CC(=O)O)C3CC3)s2)c1 (racemic)

Activity [7]: inactive
Compound: Cc1cccc(C)c1-c1cccc(COc2cc3sc(CCC(=O)O)cc3s2)c1

Activity [1]: inactive
Compound: Cc1cccc(C)c1-c1cccc(COc2ccc(C(C)CC(=O)O)s2)c1 (racemic)

Activity [7]: inactive
Compound: Cc1cccc(C)c1-c1cccc(COc2cc3sc(C(=O)O)cc3s2)c1

EC50 [3]: 82 nM
Compound: Cc1cccc(C)c1-c1cccc(COc2ccc(CC3SC(=O)NC3=O)s2)c1 (centres undefined)

EC50 [3]: 110 nM
Compound: Cc1cccc(C)c1-c1cccc(COc2ccc(C(C#N)CC(=O)O)s2)c1 (racemic)

Activity [7]: inactive
Compound: Cc1cccc(C)c1-c1ccc(COc2ccc(CCC(=O)O)s2)cc1

EC50 [3]: 2710 nM
Compound: O=C(O)CCc1ccc(OCc2cccc(-c3ccccc3C(F)(F)F)c2)s1

Activity [1]: inactive
Compound: CCC(CC(=O)O)c1ccc(OCc2cccc(-c3c(C)cccc3C)c2)s1 (racemic)

EC50 [3]: 210 nM
Compound: CC#CC(CC(=O)O)c1ccc(OCc2cccc(-c3c(C)cccc3C)c2)s1 (racemic)

EC50 [3]: 410 nM
Compound: CC#C[C@H](CC(=O)O)c1ccc(OCc2cccc(-c3c(C)cc(OCCCS(C)(=O)=O)cc3C)c2)s1

Activity [1]: inactive
Compound: NC(=O)c1ccccc1-c1cccc(COc2ccc(CCC(=O)O)s2)c1

Activity [1]: inactive
Compound: Cc1cccc(C)c1-c1cccc(COc2ccc([C@H](CC(=O)O)c3ccon3)s2)c1
